Assay results from the RNAGym collection of RNA variant scans (doi:10.1126/science.aae0568).
Fewer inactive variants are shown than the library holds.

B1: tRNA (parent)
chain: GUUCCGUUGGCGUAAUGGUAACGCGUCUCCCUCCUAAGGAGAAGACUGCGGGUUCGAGUCCCGUACGGAACG

Variants of: B1
Test: yeast fitness relative to wild type (ratio to wild type); higher = fitter; tRNA-Arg(CCU), competitive growth, 37 C, YPD
Method in brief: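 Genotype frequency changes were the basis for Darwinian fitness relative to wild type. The frequencies came from 100-nucleotide paired-end sequencing of gene amplicons from the start population and each end population of pooled yeast strains with tRNA-Arg(CCU) gene variants at the native locus. Competition ran in YPD at 37°C for 24 hours in six replicates, genotypes needed ≥ 100 starting reads, and estimates < 0.5 were set to 0.5.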

Variant	yeast fitness
GUUCCGUUGGCGUAAUAGUAACGCGUCUCCAACCUAAGGAGAAGACUGCGGGUUCGGGUCCCGUACGGAACG	0.545
GUUGCGGUGGCCUAAUGGUAACGCGUCUCCCUCCUAAGGAGAAGACUGCGGGUUCGAGUCCCGUACGGAACG	≤ 0.5
GUUCCGUUGGCGUAAUGGUAAGGCGUGUCCCUUCUAAGGAAAAGACUGCGGGUUCGAGUCCCGUACGGAACG	0.631
GUUCCGUUGGCGUAAUGGUAACGCGUCUCCCUCGUAAGGAGAAGACUGCGGGUUCGAGGCCCGUACGGAACG	0.534
GUUCCGUUGGCCUAAUGGUAACGCGUCUUCCUCCUUAGGAGAAGACUGCGGGUUCGAGUCCCGUACGGAACG	≤ 0.5
GUUCCGUUGGCGUAAUGGUAACGAGUCUCCCUCCUAAGGAGAAGACUGGGGGUUCGAGUCCCGUACGGCACG	≤ 0.5
GUGCCGUUGGCGUAAUGGUAACGCGUCUCCCUCCUAAGGAGAUGACUGCGGGCACGCGUCCCGUCCGGAACG	≤ 0.5
GUUCCGUUGGCGUAAUGGUAACGCGUCUCCUUCCUUAGGAGAAGACUGCGAGUUCGAGUCCCGUACGGAUCG	0.693
GUUCCGUUGGCGUAAUAGUAACGCGUCUCCCUCCUAAGGAGAAGACUGCGGGUUCGAGUAACGUACGGAACG	≤ 0.5
GUUCCGUUGGAGUAAUGGUAACGCGUCUCCCUCCUAAGGAGAAGCCUGCGGGUUCGAGUCCCGUACGGAACG	0.563
GUUCCGUUGGCGUAAUGCUAACGCGUCUCCCUCCUAAGGAGAAGAAUGCGGGUUCGAGUCCCGUACGGAACG	0.726
GUUCCGUUGGUGUAAUGGUAACGCGUCUCCCUCCUAAGGGGACGACUGCGGGUUCAAGUCCCGUACGGAACG	0.578
GUUCCGUUGGUGUAAUGGUUACGCGUCUCCCUCCUAAGAAGAAGACUGCGGGUUCGAGUCCCGUACGGAACG	≤ 0.5
GUUCGGUUGGCGUAAUGGUAACGCGUCUCCCUCCUAAGGAGAAGACUGCGGGUUCGAGUCCUGUACGGCACG	0.708
GUUCCGUUGGCAUAAUGGUAACCCGUCUCCCUCCUAAGGAGAAGACUGCGGGUUCCAGUCGCGUACGGAACG	≤ 0.5
GUUCCGUUGGCAUAAUGGUUACGCGUCUCCCUCCUAAGGAGAAGACUGCGGGUUCGAGUCCCGUACGGAACG	0.831
GUCCCGUUGGCGUAAUGGUAACGCGUCUCCCUCCUAAGGAGAAGACUGCGGGCUCGAGUCCCGUACGGAACG	0.78
GUUCCGUUGGCGUAAUGGUAAAGCGUCUCCCUCCUAAGGAGAAGACUGCGGGUUCGUGUCCCGUACAGAACG	0.545
GUUCCGUUGGCGUAAUGGUAACGCGUCUCAUUCCUGAGGAGAAGACUGCAGGUUCGAGUCCCGUAUGGAACG	≤ 0.5

Variant	yeast fitness
GUUCCGUUGGGGUAAUGGUAACGCGUCUCCCUCCUAAGACGAAGACUGCGGGUUCGAGUUCCGUACGUAACG	≤ 0.5
GCUCCGUUGGCGUAAUGGUAACGCGUCUCCCUCCUAAGGAGAUGACUGCAGGUGCGAGUCCUGUACGGAACG	≤ 0.5
GUUUCGUUGGCGGAAUGGUAACGCGUCUCCCUCCUUAGGAGAAGACUGCGGGUUCGAGUCCCGUACGGAACG	0.655
GUUCCGUUGGCGUAAUGGUAUCGCGUCUCCCUCCUAAGGCGAAGACUGCGGGUUCGAGCCCUGUACUGAACG	≤ 0.5
GUUCCGUUGGCGUAAUGGUAACGCGUCUCCCUCCUAAGGAGAACACUGCGGGUUGGAGUCCCGUGCGGAACG	0.555
GUUCCGUUGGCGUAAUGGUAACGCGUCUCCCUCCUAAGGAGAAGACUGCGGGUUCGUGUCCCGUACGUAACG	0.769
GUUCCGGUGGCGUAAUGGUAACGCGUCUCCCUCCUAAGGAGAAGACUGCGGGUUCGAGUCCCGUACAGAACG	0.826
GUUCCGUUGGCGUAAUGGUAACGCGUCUCCCUCCUAAGGAGAAGACUACGGGUUCGAGUCGCGUCCGGAACG	≤ 0.5
GUUCCCUUGGCGUAAUGGUAACGCGUCUCCCUCCUAAGGAGAAGACUGCGGGUUCGAGUCCCGUACGAAACG	0.662
GCUCCGUUGACGUAAUGGUAACGCGUCUCCCUCCUAAGGAGAAGACUGCGGGUACGAGUCCCGUACGGAACG	0.554
GUUCCGUUGGCGUAUUGGUAACGCGUCUCCCUCCUAAGGAGAAGACUGCGGGUUGGAGUCCCGUACGGAACG	0.604
GUUCUGUUGGCGUAAAGGUAACGCGUCUCCCUCCUAAGGAGAAGACUGCGGGUUCGAGUCCCGUACGGAACG	0.882
GUUCAGUUGGCGUAAUGGUAACGCGUCUCCCUCCUAAGGAGGAGACUGCGGGUUCGAGUCCCGUACGGAACG	0.964
GUUCCGUUGCCCUAAUGGUAACGCGUCUCCCUUCGAAGGAGAAGACUGGGGGUUCGAGUCCCGUACGGAACG	≤ 0.5
GUUCCGUUGGCGUAAUGGUAACGCGUCUCCCUCCUAAGGAGAAGACUACGAGUUCGAGCCCCGUACGGAACG	0.956
GUUCCAUUGGCGUAAUGGUAACGCGACUCCCUCCUACGGAGAAGACUGCGGGUUCGUGUCCCGUACGGAACG	≤ 0.5
GUUCCGUUGGCAUAAUGGUAACGCGUGUCCCUCCUAAGGAGAGGACUGCGGGUUCGAGUCCCGGACGGAACG	≤ 0.5
GUUCUGUUGGCGUAAUGGUAACGCGUCUCCCUCCUAAGGAGAAGACUGCGGGUUCCAGUCCCGUACGGAACG	0.651
